Bioassay records: PubChem BioAssay, several laboratories
NPY-Y1 PAM-ag: potentiates or activates human NPY-Y1 receptor; P25929; NPY-Y1 expressing cells, potentiator/agonist activation; activation, % at 3.6 µM; actives 0.37% (n = 220,000); in the data active means activation above about 33%, passing the limit was not always enough;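 further: cells stimulated with NPY at EC10 then isoproterenol at EC100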
NPY Y2 blocker: antagonists of human neuropeptide Y receptor Y2 | actives 0.99% (n = 140,000) | AID 793 | P49146 | inhibition, % at 2.7 µM | NPY-Y2 expressing cells, antagonist mode; in the data active means inhibition above about 17%
NPY-Y2 PAM-ag: potentiates or activates human NPY-Y2 receptor. P49146. cells expressing NPY-Y2, potentiator/agonist read-out. activation, % at 3.6 µM. actives 0.45% (n = 220,000); in the data active means activation above about 27%;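 further: cells stimulated with NPY near EC25 plus isoproterenol at EC100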
NPY Y1 blocker: antagonists of human neuropeptide Y receptor Y1 | P25929 | HEK293-CNG Y1 cells, membrane potential fluorescence; NPY at EC95, then isoproterenol | inhibition, % at 3.6 µM | actives 1% (n = 200,000);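 active means inhibition above the campaign mean inhibition of all tested compounds plus 3 SD, cut at about 20% in these data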
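Material: Y1- and CNG-channel-expressing HEK293 cells / Probe or stimulus: NPY 25 nM then isoproterenol 1 µM plus Ro 20-1724 25 µM / Doses: 3.6 µM single dose, DMSO 0.4% / Schedule: compound incubation 1 h at room temperature, readout 45 min post-stimulation / Signal: membrane potential fluorescence / Benchmarks: isoproterenol-only wells as full block versus NPY-plus-isoproterenol wells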
Furin inh: human furin inhibition; P09958; purified furin, fluorogenic substrate cleavage; inhibition, % at 20 µM or 30 µM; actives 0.061% (n = 220,000); in the data active means inhibition above about 25%
Target sequence (P09958 108-714 limits assumed): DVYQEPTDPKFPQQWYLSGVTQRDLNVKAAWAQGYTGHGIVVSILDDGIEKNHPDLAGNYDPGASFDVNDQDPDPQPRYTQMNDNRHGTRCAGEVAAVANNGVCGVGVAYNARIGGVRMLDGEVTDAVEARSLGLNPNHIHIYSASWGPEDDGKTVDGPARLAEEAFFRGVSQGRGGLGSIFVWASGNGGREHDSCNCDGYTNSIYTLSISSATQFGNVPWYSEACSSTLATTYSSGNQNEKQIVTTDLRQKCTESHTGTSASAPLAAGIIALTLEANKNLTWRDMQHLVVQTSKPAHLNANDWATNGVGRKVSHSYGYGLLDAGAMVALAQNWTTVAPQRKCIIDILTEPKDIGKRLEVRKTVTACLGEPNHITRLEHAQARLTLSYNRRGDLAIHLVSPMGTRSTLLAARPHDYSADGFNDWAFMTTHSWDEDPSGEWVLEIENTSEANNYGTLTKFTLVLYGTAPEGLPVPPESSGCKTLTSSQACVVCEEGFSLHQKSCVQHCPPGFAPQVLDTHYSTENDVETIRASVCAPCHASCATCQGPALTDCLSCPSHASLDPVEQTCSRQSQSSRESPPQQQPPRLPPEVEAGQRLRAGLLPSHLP
KCC2 mod: modulates chloride dependent transport by human KCC2; actives 2.2% (n = 190,000); KCC2 cells, thallium flux FluoZin-2 fluorescence; Q9H2X9; B-score of Tl+ flux slope (higher = more flux/activation; lower = inhibition) at 10 µM;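 active means thallium flux slope and its plate-corrected score both differing from the plate sample mean at a set confidence after two filtering rounds, in either direction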;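 further: slope of fluorescence scaled to starting intensity during 10 to 20 s after thallium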
Hits are given with their value; - = inactive; . = no result given. Hits are enriched below; roughly 3.7% of the tested compounds scored in any of these assays.

SMILES | NPY-Y1 PAM-ag | NPY Y2 blocker | NPY-Y2 PAM-ag | NPY Y1 blocker | Furin inh | KCC2 mod
CON/C=N/C(=S)Nc1ncc(C(F)(F)F)cc1Cl | - | . | - | - | - | 74.6
CCOC(=O)c1c(Cc2ccccc2)c[nH]c1C | - | . | - | - | - | -
COc1ccccc1N=c1oc2cc(O)ccc2cc1C(=O)NCC1CCCO1 (configuration not stated) | - | 20.8 | - | 24.2 | - | -
Cc1ccc(NC(=O)C2(N(C(=O)Cn3nnnc3N)c3ccc(C)cc3)CCCCC2)cc1 | 40.6 | - | 34.0 | - | - | -
CCn1c(SCC(=O)N/N=C/c2c[nH]c3ccccc23)nnc1-c1ccc(C(C)(C)C)cc1 | 49 | - | 44 | - | - | -
Cc1ccc([N+](=O)[O-])cc1NC(=S)NC(=O)c1ccco1 | - | - | - | - | - | 14.6
CC[n+]1c(/C=C(\C)SC)sc2ccccc21 | - | - | - | - | - | .
O=C(NC(NC(=S)Nc1ccc(Cl)cc1Cl)C(Cl)(Cl)Cl)c1cccc([N+](=O)[O-])c1 (configuration not stated) | 56.1 | - | 55.5 | - | - | .
CCC(NC(=O)Nc1cc(C)on1)(C(F)(F)F)C(F)(F)F | - | . | - | . | - | -
COc1ccc(NC(C)=O)cc1NC(=O)c1ccc(Cl)cc1 | - | . | - | - | - | -
COc1ccc(N(CC(=O)Nc2ccccc2C(=O)O)S(=O)(=O)c2ccc(C)c([N+](=O)[O-])c2)cc1 | - | . | - | - | - | -
CN(C)c1ccc(/C=N/NC(=O)CN(c2cccc(Cl)c2)S(C)(=O)=O)cc1Br | - | - | - | - | - | -
c1cc2c(cc1Oc1nc(N3CCOCC3)nc(N3CCOCC3)n1)OCO2 | - | - | - | - | - | -
CCc1ccc(NC(=O)Cn2ncc3c4ccccc4n(C)c3c2=O)cc1 | - | . | - | . | - | -
C=C(C)CNC(=S)N/N=C/c1ccc([N+](=O)[O-])cc1 | - | . | - | - | - | -
Cc1ccc2nc(/C(C#N)=C/c3cn[nH]c3-c3ccc(F)cc3)[nH]c2c1 | - | - | - | - | 28 | -
Cn1c(N)c(C(=O)CSc2nc(N)cc(N)n2)c(=O)n(C)c1=O | - | . | - | - | - | -
Cc1cccc(C(=O)NC(=S)NNC(=O)COc2c(C)cccc2C)c1 | - | - | - | - | - | 36.8
O=C(Nc1ccc(Cl)cc1)Nc1ccc2c(c1)N1CCN=C1S2 | 35.1 | - | - | - | - | -
COc1ccc([N+](=O)[O-])cc1NC(=O)C(C)Sc1nc(-c2ccccc2)cs1 (configuration not stated) | - | - | - | - | - | -
N#CC1=C(N)C(C#N)(C#N)C(c2cccnc2)C2CC(c3ccccc3)CC=C12 (configuration not stated) | - | - | - | - | - | -2.58
CC(C)=CCCC(C)CN1CCC(N2CCC(C(=O)NC(C)C)CC2)CC1 (configuration not stated) | - | . | - | - | - | .
O=C(CCC1CCCCC1)Nc1c2c(nn1-c1ccc(F)cc1)CS(=O)(=O)C2 | - | 29.6 | - | 57.1 | - | -
Oc1ccc(/C=N/NC(=S)Nc2cccnc2)cc1O | - | - | - | - | - | -
COc1ccccc1CNCC(O)(c1ccc(Cl)cc1)c1ccc(Cl)cc1 | - | 21.2 | - | 20.9 | - | .
SMILES | NPY-Y1 PAM-ag | NPY Y2 blocker | NPY-Y2 PAM-ag | NPY Y1 blocker | Furin inh | KCC2 mod
O=C1Nc2ccccc2S/C1=C\C(=O)N1CCCC1 | - | . | - | - | - | -
O=C1CC(N2CCC(c3nc4ccccc4[nH]3)CC2)C(=O)N1Cc1ccccc1 (configuration not stated) | - | - | - | - | - | -
Cc1ccccc1C(=O)NNC(=O)CCC(=O)Nc1cccc(Cl)c1C | - | - | - | - | - | -
COc1ccccc1OCc1ccc(C(=O)NCC(C)C)o1 | - | . | - | - | - | -
CCOC(=O)c1c(NC(=O)C2C3C=CC(C3)C2C(=O)O)sc2c1CCC(CC)C2 (configuration not stated) | - | - | - | - | - | -5.75
Cc1cc(NC(=O)COC(=O)[C@H](C)NC(=O)c2ccccc2)no1 | - | - | - | - | - | -
CS(=O)(=O)c1ccc2nc(N)sc2c1 | 41 | - | - | - | - | -
CC(=O)Nc1ccc(N=Nc2ccc(O)cc2)cc1 | - | - | - | - | - | -
O=C(COc1ccccc1C(=O)NCc1ccccn1)Nc1ccc(Br)cc1 | - | . | - | - | - | -
Nc1cc(C(=O)O)c(Oc2ccc(Cl)cc2Cl)cc1C(=O)O | - | - | - | - | - | -
COc1cccc(N2C(=O)CC(N3CCC(C(N)=O)(N4CCCCC4)CC3)C2=O)c1 (configuration not stated) | - | - | - | - | - | .
O=C(c1ccccc1)c1n[nH]c(-c2ccccc2)cc1=O | - | . | - | - | - | -
CCOc1cccc(C(=O)Nc2cccc(C(C)=O)c2)c1 | - | - | - | - | - | -
O=[N+]([O-])c1ccc(O)c(/C=N/NC(=S)Nc2ccc(Cl)cc2Cl)c1 | - | . | - | . | - | 9.22
O=C(CC(=O)c1cc(Cl)ccc1O)c1ccccc1 | - | - | - | - | - | 10
CC(=O)N/N=C/c1cc(C(C)C)cc(/C=N/NC(C)=O)c1O | - | . | - | - | - | 5.71
CCN(CC)C(=O)c1sc(NC(=O)c2ccoc2C)c(C(=O)OC)c1C | - | - | - | - | - | 8.42
Cc1nn(C(=O)CNS(=O)(=O)c2ccccc2)c(C)c1Sc1ccc(Cl)cc1 | - | - | - | - | - | -
COc1ccc(-c2nc3n(n2)C(c2cccnc2)C(C(N)=O)=C(C)N3)cc1 (configuration not stated) | - | - | - | - | - | -
Cc1ccc(-n2c(C)cc(/C=N/NC(=O)Cn3c4ccccc4c(=O)c4ccccc43)c2C)cc1 | 60.9 | - | 55.5 | - | - | -
C/C(=N\NC(=O)c1cc(-c2cccc([N+](=O)[O-])c2)n[nH]1)c1ccccc1O | - | - | - | - | - | -
N#Cc1nc(Cc2cccc3ccccc23)oc1N1CCN(c2ccccc2)CC1 | - | - | - | - | - | .
CNC(=S)N(CCc1c(C)[nH]c2ccc(Cl)cc12)Cc1cccs1 | 49.2 | . | 44.0 | - | - | -
COc1ccc(N2CCN(C(=S)NCc3ccccc3)CC2)cc1 | - | . | - | - | - | -
CCCn1c(SC(C(=O)Nc2cc(C)ccc2OC)c2ccccc2)nc2ccccc2c1=O (configuration not stated) | - | - | - | - | - | 13.7
CCOC(=O)c1ccc(NC(=O)c2nn(C)cc2Br)cc1 | - | - | - | - | - | .
O=C(NC(=S)Nc1ccc2c(c1)OCO2)c1ccccc1 | - | - | - | - | - | .
CN(C1=C(N2CCCCC2)C(=O)c2ccccc2C1=O)c1ccccc1 | 44 | - | 37 | - | - | -
